Source: ChEMBL document CHEMBL1208706, “Synthesis, antidepressant evaluation and QSAR studies of novel 2-(5H-[1,2,4]triazino[5,6-b]indol-3-ylthio)-N-(substituted phenyl)acetamides” (2010)

Test system: Mus musculus
Assay: Antidepressant activity in Swiss albino mouse assessed as reduction of immobility duration at 30 mg/kg, ip administered 3 times for 24 hrs measured after 1 hr last post dose by tail suspension test
Assay type: functional
Design: scale not given: the % may be the effect or the level left
Settings: route intraperitoneal
Procedure, shortened: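 Adult male Swiss albino mice (22 ± 2 g), housed with controlled humidity, temperature and day-night cycle. Compound in DMSO given ip at 30 mg/kg at t = 0, 18 and 24 h; vehicle controls got DMSO ip at 5 mL/kg. Tail suspension run 1 h after the final dose, immobility scored over 6 min. %DID = [(A − B)/A] × 100 against control; n = 6, mean ± SEM, one-way ANOVA with Dunnett's test.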

CN(C)CCCN1c2ccccc2CCc2ccccc21 [IMIPRAMINE]
Activity: 60.58%

Cc1cccc(NC(=O)CSc2nnc3c(n2)[nH]c2ccccc23)c1
Activity: 26.29%

O=C(CSc1n[nH]c2c3ccccc3nc-2n1)NC1CCCCC1
Activity: 47.51%

O=C(CSc1nnc2c(n1)[nH]c1ccccc12)Nc1ccc([N+](=O)[O-])cc1
Activity: 62.35%

O=C(CSc1nnc2c(n1)[nH]c1ccccc12)Nc1ccc(Cl)cc1
Activity: 68.33%

O=C(CSc1nnc2c(n1)[nH]c1ccccc12)Nc1ccccc1Br
Activity: 42.84%

COc1ccc(NC(=O)CSc2nnc3c(n2)[nH]c2ccccc23)cc1
Activity: 20.82%

O=C(CSc1nnc2c(n1)[nH]c1ccccc12)Nc1ccccc1
Activity: 70.62%

Cc1ccc(NC(=O)CSc2n[nH]c3c4ccccc4nc-3n2)cc1
Activity: 30.57%

O=C(CSc1nnc2c(n1)[nH]c1ccccc12)Nc1ccccc1[N+](=O)[O-]
Activity: 42.66%

O=C(CSc1nnc2c(n1)[nH]c1ccccc12)Nc1cccc(Br)c1
Activity: 66.57%

O=C(CSc1nnc2c(n1)[nH]c1ccccc12)NCc1ccccc1
Activity: 56.75%

CNCCC(Oc1ccc(C(F)(F)F)cc1)c1ccccc1 (stereo unspecified) [FLUOXETINE]
Activity: 69.48%

Cc1ccccc1NC(=O)CSc1nnc2c(n1)[nH]c1ccccc12
Activity: 20.87%

O=C(CSc1nnc2c(n1)[nH]c1ccccc12)Nc1cccc(Cl)c1
Activity: 57.15%

O=C(CSc1nnc2c(n1)[nH]c1ccccc12)Nc1ccc(Br)cc1
Activity: 67.59%

COc1ccccc1NC(=O)CSc1nnc2c(n1)[nH]c1ccccc12
Activity: 24.3%

O=C(CSc1nnc2c(n1)[nH]c1ccccc12)Nc1cccc([N+](=O)[O-])c1
Activity: 58.75%

O=C(NCCN1CCOCC1)c1ccc(Cl)cc1 [MOCLOBEMIDE]
Activity: 68.16%

O=C(CSc1nnc2c(n1)[nH]c1ccccc12)Nc1ccccc1Cl
Activity: 51.89%

COc1cccc(NC(=O)CSc2nnc3c(n2)[nH]c2ccccc23)c1
Activity: 31.08%
